Laboratory results as given in ChEMBL document CHEMBL1133180 (2000).

Experiments:
[1] = tested on: Mus musculus; test: Minimal effective s.c. dose to reverse Scopolamine induced amnesia in mouse passive-avoidance test.
[2] = organism: Mus musculus; test: Change in the latency time on day 1 to that of day 2; assay type: functional
Procedure, shortened: (§1)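 Mouse light/dark step-through test with a pitfall floor: entering the dark room drops the mouse 40 cm into 10 °C water. Latencies in s are taken at training and at retention 24 h later, capped at 120 s. Mice not entering within 60 s are excluded. Dosing is sc 20 min before training, in saline or DMSO/H2O vehicle.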

[3] = organism: Mus musculus; test: Latency time on 2nd (post-treatment) day of mouse passive-avoidance test.; assay type: functional
Procedure, shortened: as §1

[4] = organism: Mus musculus; test: Latency time on 1st day of mouse passive-avoidance test.; also: test concentration or dose not given here; assay type: functional
Procedure, shortened: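 Mouse light/dark step-through test with a pitfall floor: entering the dark room drops the mouse 40 cm into 10 °C water. Mice not entering within 60 s are excluded. Dosing is sc 20 min before training, in saline or DMSO/H2O vehicle.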

[5] = tested on: Mus musculus; test: Minimal effective dose to reverse Scopolamine induced amnesia, when given ip in mouse passive avoidance test; assay type: functional
Procedure, shortened: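 Mouse passive avoidance (light/dark box) with a pitfall floor: entering the dark room drops the mouse 40 cm into 10 °C water. Test drugs were given in a 1-to-10 dilution series 20 min before training. […] Retention was tested at 24 h, with a 120 s maximum. Mice not entering within 60 s at training were excluded. The read-out is the retention minus training latency (s).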

[6] = tested on: Mus musculus; test: Minimal effective dose to reverse Scopolamine induced amnesia, when given sc in mouse passive avoidance test; Dose limited by solubility problems; assay type: functional

SMILES | Dose [1] | Delta latency time [2] | Latency time [3] | Latency time [4] | Dose [5] | Dose [6]
O=C1CC[C@@H]2CN(S(=O)(=O)c3ccc(F)cc3)CCN12 | 0.001 mg/kg | 93.8 s | 104.4 s | 19.7 s |  | 
O=C1CC[C@@H]2CN(Cc3ccc(F)cc3)CCN12 | >10 mg/kg |  |  |  |  | 
O=C(c1ccc(F)cc1)N1CCN2C(=O)CC[C@@H]2C1 | 10 mg/kg | 77.2 s | 88.9 s | 11.7 s |  | 
Cc1ccc(C(=O)N2CCN3C(=O)CC[C@@H]3C2)cc1 | 1 mg/kg | 84.5 s | 100.1 s | 15.6 s |  | 
O=C1CC[C@@H]2CN(S(=O)(=O)c3ccc([N+](=O)[O-])cc3)CCN12 | 10 mg/kg | 75.4 s | 89.2 s | 13.8 s |  | 
Cc1ccc(S(=O)(=O)N2CCN3C(=O)CC[C@@H]3C2)cc1 | 1 mg/kg | 80.5 s | 95.6 s | 15.1 s |  | 
NC(=O)CN1CCCC1=O |  | 91.2 s | 108.8 s | 17.6 s | 30 mg/kg | 
COc1ccc(C(=O)N2CCN3C(=O)CC[C@@H]3C2)cc1 |  |  |  |  |  | >1 mg/kg
O=C(c1ccc(Cl)cc1)N1CCN2C(=O)CC[C@@H]2C1 | 10 mg/kg | 85.4 s | 103.7 s | 18.3 s |  | 
O=C(c1ccc([N+](=O)[O-])cc1)N1CCN2C(=O)CC[C@@H]2C1 | 10 mg/kg | 78.2 s | 96.2 s | 18 s |  | 
O=C1CC[C@@H]2CN(S(=O)(=O)c3ccc(Cl)cc3)CCN12 |  |  |  |  |  | >0.1 mg/kg
O=C1CC[C@@H]2CN(Cc3ccccc3)CCN12 | 1 mg/kg | 63.2 s | 77.4 s | 14.2 s |  | 
COc1ccc(S(=O)(=O)N2CCN3C(=O)CC[C@@H]3C2)cc1 | 0.1 mg/kg | 103.5 s | 118.3 s | 14.8 s |  | 
O=C1CC[C@@H]2CN(S(=O)(=O)c3ccccc3)CCN12 |  |  |  |  |  | >10 mg/kg
O=C(c1ccccc1)N1CCN2C(=O)CC[C@@H]2C1 | 1 mg/kg | 85.2 s | 102 s | 16.8 s |  | 
C[C@@H]1C[C@@H]2CN(C(=O)c3ccccc3)CCN2C1=O (relative stereo) | 1 mg/kg | 65.8 s | 83.5 s | 17.7 s |  | 
C[C@H]1C[C@@H]2CN(C(=O)c3ccccc3)CCN2C1=O (relative stereo) | 1 mg/kg | 85.2 s | 99.5 s | 14.3 s |  | 
C[C@H]1C[C@@H]2CN(C(=O)c3ccc(F)cc3)CCN2C1=O (relative stereo) | 0.1 mg/kg | 85.6 s | 107.4 s | 21.8 s |  | 
C[C@@H]1C[C@@H]2CN(S(=O)(=O)c3ccc(F)cc3)CCN2C1=O (relative stereo) | 0.1 mg/kg | 96.5 s | 118.4 s | 21.9 s |  | 
C[C@H]1C[C@@H]2CN(S(=O)(=O)c3ccccc3)CCN2C1=O (relative stereo) | 10 mg/kg | 73 s | 91.3 s | 18.3 s |  | 
C[C@H]1C[C@@H]2CN(S(=O)(=O)c3ccc(F)cc3)CCN2C1=O (relative stereo) | 0.1 mg/kg | 78 s | 94.9 s | 16.9 s |  | 
C[C@@H]1C[C@@H]2CN(S(=O)(=O)c3ccccc3)CCN2C1=O (relative stereo) | 1 mg/kg | 78.5 s | 94.8 s | 13.6 s |  | 
C[C@@H]1C[C@@H]2CN(C(=O)c3ccc(F)cc3)CCN2C1=O (relative stereo) | 0.1 mg/kg | 80 s | 104 s | 24 s |  | 
CN1[C@@H]2C[C@@H](OC(=O)[C@H](CO)c3ccccc3)C[C@H]1[C@@H]1O[C@@H]12 [SCOPOLAMINE] |  | 27.9 s | 44.5 s |  | 1.5 mg/kg | 
